This note sets out measurements from ChEMBL document CHEMBL1817660, “Synthesis of various 3-nitropropionamides as Mycobacterium tuberculosis isocitrate lyase inhibitor” (Bioorg Med Chem Lett, 2011).

The structures appear in SMILES notation. Values after ≈ are worked out from the molar mass of the structure shown.

One series has as its system Mycobacterium tuberculosis. The series is described as follows: Antimycobacterial activity against active log phase Mycobacterium tuberculosis H37Rv by agar dilution method. Type of series: functional.
Conditions: not given
The method in brief:
(§1)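 Log-phase cultures (M. tuberculosis H37Rv at OD 600; M. smegmatis ATCC 14468) tested by agar dilution following NCCLS-type MIC procedure, in duplicate. MIC taken as lowest concentration giving complete inhibition of bacterial growth.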
(In general: In agar dilution, organisms are placed on agar that contains the substance at set levels.)
As a reminder, the MIC is the lowest concentration found to suppress growth. Molecule `O=C(CC[N+](=O)[O-])N1CCN(Cc2ccccc2)CC1` returned an MIC of over 180 µM.
For `Cc1ccc(NC(=O)CC[N+](=O)[O-])cc1`, the MIC stood at 240 µM (≈ 50 µg/mL).
On the same count and under the same terms, for `Cc1ccnc(NC(=O)CC[N+](=O)[O-])c1` the value was 239 µM (≈ 50 µg/mL).
The same measure, in the same setting: for `NNC(=O)c1ccncc1` [ISONIAZID] the value was 0.72 µM (≈ 0.0987 µg/mL); for `COc1ccc(NC(=O)CC[N+](=O)[O-])cc1`, 223 µM (≈ 50 µg/mL).
As for `O=C(CC[N+](=O)[O-])Nc1ccc(F)cc1`, inhibition of growth (MIC) required 118 µM (≈ 25 µg/mL).
For `CCN(CC)C(=O)CC[N+](=O)[O-]`, the minimum inhibitory concentration (MIC) is over 287 µM.
`Cc1ccc(NC(=O)CC[N+](=O)[O-])c(C)c1` had an MIC of 225 µM (≈ 50 µg/mL).
On the same count and under the same terms, for `O=C(CC[N+](=O)[O-])N(Cc1ccccc1)Cc1ccccc1` the value was over 168 µM; for `CCCN(CCC)C(=O)CC[N+](=O)[O-]`, over 247 µM; for `O=C(CC[N+](=O)[O-])Nc1ccccc1`, 257 µM (≈ 50 µg/mL).

Another series concerns Mycolicibacterium smegmatis. As to the kind of experiment: Antimycobacterial activity against 6-weeks nutrient starved phase cultures of Mycobacterium smegmatis ATCC 14468 treated for 7 days measured after 4 weeks by agar dilution method. The format is functional.
Conditions: not given
`O=C(CC[N+](=O)[O-])N1CCN(Cc2ccccc2)CC1` registered a minimal inhibitory concentration (MIC) of over 180 µM.
In turn, `Cc1ccc(NC(=O)CC[N+](=O)[O-])cc1` returned an MIC of over 240 µM.
On the same count and under the same terms, the result for `Cc1ccnc(NC(=O)CC[N+](=O)[O-])c1` reads 239 µM (≈ 50 µg/mL).
As for `NNC(=O)c1ccncc1` [ISONIAZID], the MIC is over 365 µM.
`COc1ccc(NC(=O)CC[N+](=O)[O-])cc1` came in with an MIC of over 223 µM.
Molecule `O=C(CC[N+](=O)[O-])Nc1ccc(F)cc1` registered an MIC of 236 µM (≈ 50 µg/mL).
On the same count and under the same terms, the result for `CCN(CC)C(=O)CC[N+](=O)[O-]` reads over 287 µM; that for `Cc1ccc(NC(=O)CC[N+](=O)[O-])c(C)c1`, over 225 µM; that for `O=C(CC[N+](=O)[O-])N(Cc1ccccc1)Cc1ccccc1`, over 168 µM.
The same measure, in the same setting: the result for `O=C(O)c1cn(C2CC2)c2cc(N3CCNCC3)c(F)cc2c1=O` [CIPROFLOXACIN] reads 2.35 µM (≈ 0.779 µg/mL); that for `CCCN(CCC)C(=O)CC[N+](=O)[O-]`, over 247 µM; that for `O=C(CC[N+](=O)[O-])Nc1ccccc1`, over 257 µM.

Another series deals with Mycobacterium tuberculosis. The series is described as follows: Antimycobacterial activity against 6-weeks nutrient starved phase cultures of Mycobacterium tuberculosis H37Rv treated for 7 days measured after 4 weeks by agar dilution method. The format is functional.
Conditions: not given
Consider `O=C(CC[N+](=O)[O-])N1CCN(Cc2ccccc2)CC1`, for which it took 90.1 µM (≈ 25 µg/mL) to inhibit growth (MIC).
The same measure, in the same setting: for `Cc1ccc(NC(=O)CC[N+](=O)[O-])cc1` the value was 60 µM (≈ 12.5 µg/mL); for `Cc1ccnc(NC(=O)CC[N+](=O)[O-])c1`, 59.8 µM (≈ 12.5 µg/mL).
Still for that read-out and setting: the result for `NNC(=O)c1ccncc1` [ISONIAZID] reads over 365 µM; that for `COc1ccc(NC(=O)CC[N+](=O)[O-])cc1`, 55.8 µM (≈ 12.5 µg/mL); that for `O=C(CC[N+](=O)[O-])Nc1ccc(F)cc1`, 58.9 µM (≈ 12.5 µg/mL).
Still for that read-out and setting: for `CCN(CC)C(=O)CC[N+](=O)[O-]` the value was over 287 µM; for `Cc1ccc(NC(=O)CC[N+](=O)[O-])c(C)c1`, 75 µM (≈ 16.7 µg/mL).
The molecule `O=C(CC[N+](=O)[O-])N(Cc1ccccc1)Cc1ccccc1` registered an MIC of over 168 µM.
Same read-out and setting: the result for `CCCN(CCC)C(=O)CC[N+](=O)[O-]` reads over 247 µM; that for `O=C(CC[N+](=O)[O-])Nc1ccccc1`, 64.4 µM (≈ 12.5 µg/mL).

Another series concerns Mycolicibacterium smegmatis. The series is described as follows: Antimycobacterial activity against active log phase Mycobacterium smegmatis ATCC 14468 by agar dilution method. The format is functional.
Conditions: not given
The method in brief: as §1
With `O=C(CC[N+](=O)[O-])N1CCN(Cc2ccccc2)CC1`, the MIC is over 180 µM.
On the same count and under the same terms, for `Cc1ccc(NC(=O)CC[N+](=O)[O-])cc1` the value was 120 µM (≈ 25 µg/mL).
On the same count and under the same terms, for `Cc1ccnc(NC(=O)CC[N+](=O)[O-])c1` the value was over 239 µM; for `NNC(=O)c1ccncc1` [ISONIAZID], 45.6 µM (≈ 6.25 µg/mL).
Same read-out and setting: for `COc1ccc(NC(=O)CC[N+](=O)[O-])cc1` the value was 112 µM (≈ 25 µg/mL); for `O=C(CC[N+](=O)[O-])Nc1ccc(F)cc1`, 118 µM (≈ 25 µg/mL).
The molecule `CCN(CC)C(=O)CC[N+](=O)[O-]` registered an MIC of 287 µM (≈ 50 µg/mL).
For `Cc1ccc(NC(=O)CC[N+](=O)[O-])c(C)c1`, 225 µM (≈ 50 µg/mL) was the least that counted as inhibitory (MIC).
On the same count and under the same terms, for `O=C(CC[N+](=O)[O-])N(Cc1ccccc1)Cc1ccccc1` the value was 168 µM (≈ 50 µg/mL); for `CCCN(CCC)C(=O)CC[N+](=O)[O-]`, over 247 µM; for `O=C(CC[N+](=O)[O-])Nc1ccccc1`, 129 µM (≈ 25 µg/mL).

System in another series: not listed separately
The series is described as follows: Cytotoxicity against African green monkey Vero cells after 72 hrs by MTT assay. Particulars: chlorocebus sabaeus. The format is cell-based. The method in brief:
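Vero cells exposed to a single concentration of 62.5 µg/mL for 72 h; viability read by cellular conversion of MTT to formazan (non-radioactive cell proliferation assay).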
(Formazan colour is commonly taken as a measure of viable cells.)
As a reminder, the CC50 is the concentration at which the toxic effect on the cells reaches its halfway point. Turning to `NNC(=O)c1ccncc1` [ISONIAZID], the CC50 at 72 h was over 456 µM.
